The species named for test [1] is Rattus norvegicus. The experiment in a line: Diuretic activity in the rats, determined by a modified Lipschitz test. In kind it is functional, Urine. Summed up: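 Modified Lipschitz test: rats deprived of water 24 h, grouped in threes of similar weight in diuresis funnels. Oral dose of 50 mg/kg, suspended in 2% starch solution, by stomach tube.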
The species entered for test [2] is Rattus norvegicus. The experiment in a line: Saluretic activity in the rat measured as concentration of chloride in urine. In kind it is functional. In short, it runs like this: (§1)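 Rats deprived of food 24 h, water ad libitum, dosed 50 mg/kg by stomach tube as suspension in 2% starch, no extra water load. Groups of three in diuresis funnels; urine over first 5 h collected. Na⁺ and K⁺ by flame photometry, Cl⁻ argentometrically; expressed as mequiv/kg.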

Test [3] is filed under the species Rattus norvegicus. The experiment in a line: Saluretic activity in the rat measured as concentration of K+ in urine. In kind it is functional. Summed up: as §1
The species entered for test [4] is Rattus norvegicus. The experiment in a line: Saluretic activity in the rat measured as concentration of Na+ in urine. In kind it is functional. In short, it runs like this:
as §1

Results on 22 molecules are retold here after ChEMBL document CHEMBL1122273, “5-sulfamoylorthanilic acids, a sulfonamide series with salidiuretic activity” (J Med Chem, 1983).

In test [1], `NS(=O)(=O)c1cc(S(=O)(=O)[O-])c(NCC2CCCO2)cc1Cl.[Na+]` (stereo not drawn) showed a Diuretic activity of 0.4 mL/kg. For the same molecule, the figures for the Saluretic activity in test [2], in test [3] and in test [4] were 0.5 m equiv 5hr-1 kg-1, 0.4 m equiv 5hr-1 kg-1 and 0.4 m equiv 5hr-1 kg-1, respectively.
On to `NS(=O)(=O)c1cc(S(=O)(=O)[O-])c(N(Cc2ccccc2)Cc2ccccc2)cc1Cl.[Na+]`, for which, in test [1], the Diuretic activity amounted to 0.7 mL/kg. Further, the values for the Saluretic activity in test [2], in test [3] and in test [4] were 0.9 m equiv 5hr-1 kg-1, 0.8 m equiv 5hr-1 kg-1 and 0.3 m equiv 5hr-1 kg-1, respectively.
As to `CN(Cc1ccco1)c1cc(Oc2ccccc2)c(S(N)(=O)=O)cc1S(=O)(=O)[O-].[K+]`, in test [1], the Diuretic activity came out at 1.3 mL/kg. Besides, the Saluretic activity amounted to 1.7 m equiv 5hr-1 kg-1 in test [2], 1.5 m equiv 5hr-1 kg-1 in test [3] and 0.3 m equiv 5hr-1 kg-1 in test [4].
In test [1], `NCc1ccco1.NS(=O)(=O)c1cc(S(=O)(=O)O)c(NCc2ccco2)cc1Cl` had a Diuretic activity of 3.2 mL/kg. Besides, the values for the Saluretic activity in test [2], in test [3] and in test [4] were 7.2 m equiv 5hr-1 kg-1, 2.3 m equiv 5hr-1 kg-1 and 6.3 m equiv 5hr-1 kg-1, respectively.
Consider `NS(=O)(=O)c1cc(S(=O)(=O)[O-])c(NCc2ccncc2)cc1Cl.[Na+]`, for which the Diuretic activity in test [1] worked out at 0.2 mL/kg. Further, the Saluretic activity in test [2] worked out at 0.1 m equiv 5hr-1 kg-1; in test [3], 0.4 m equiv 5hr-1 kg-1; in test [4] it was 0.1 m equiv 5hr-1 kg-1.
`Cc1ccc(Oc2cc(NCc3ccco3)c(S(=O)(=O)[O-])cc2S(N)(=O)=O)cc1C.[K+]` registered a Diuretic activity in test [1] of 1.3 mL/kg. Besides, the values for the Saluretic activity in test [2], in test [3] and in test [4] were 3.7 m equiv 5hr-1 kg-1, 1.4 m equiv 5hr-1 kg-1 and 2.2 m equiv 5hr-1 kg-1, respectively.
Turning to `NS(=O)(=O)c1cc(S(=O)(=O)[O-])c(NCc2ccco2)cc1Oc1ccc(Cl)cc1.[K+]`, the Diuretic activity in test [1] is 2.2 mL/kg. Moreover, the results for the Saluretic activity in test [2], in test [3] and in test [4] were 6.4 m equiv 5hr-1 kg-1, 2 m equiv 5hr-1 kg-1 and 5.1 m equiv 5hr-1 kg-1, respectively.
In the same order, the values of `NS(=O)(=O)c1cc(S(=O)(=O)[O-])c(NCc2ccco2)cc1S(=O)(=O)CC1CCCCC1.[Na+]` are 4.6 mL/kg, 10.7 m equiv 5hr-1 kg-1, 2.7 m equiv 5hr-1 kg-1 and 8.8 m equiv 5hr-1 kg-1.
In the case of `Nc1cc(Oc2ccccc2)c(S(N)(=O)=O)cc1S(=O)(=O)[O-].[K+]`, the Diuretic activity in test [1] came out at 1 mL/kg. For the same molecule, the values for the Saluretic activity in test [2], in test [3] and in test [4] were 0.7 m equiv 5hr-1 kg-1, 1.3 m equiv 5hr-1 kg-1 and 0.5 m equiv 5hr-1 kg-1, respectively.
In the same order, the values of `COc1ccccc1CNc1cc(Cl)c(S(N)(=O)=O)cc1S(=O)(=O)[O-].[Na+]` are 0.2 mL/kg, 0.1 m equiv 5hr-1 kg-1, 0.3 m equiv 5hr-1 kg-1 and 0.1 m equiv 5hr-1 kg-1.
The corresponding values for `Cc1ccc(N(C)c2cc(NCc3ccco3)c(S(=O)(=O)[O-])cc2S(N)(=O)=O)cc1.[Na+]` are 1.2 mL/kg, 2.3 m equiv 5hr-1 kg-1, 1.9 m equiv 5hr-1 kg-1 and 1.6 m equiv 5hr-1 kg-1.
`NS(=O)(=O)c1cc(S(=O)(=O)[O-])c(NCc2ccc3c(c2)OCO3)cc1Cl.[Na+]` registered a Diuretic activity in test [1] of 0.4 mL/kg. The Saluretic activity is recorded as 0.3 m equiv 5hr-1 kg-1 in test [2], 0.3 m equiv 5hr-1 kg-1 in test [3] and 0.4 m equiv 5hr-1 kg-1 in test [4].
As to `CCCCCCS(=O)(=O)c1cc(NCc2ccco2)c(S(=O)(=O)[O-])cc1S(N)(=O)=O.[Na+]`, in test [1], the Diuretic activity came out at 0.7 mL/kg. Further, the figures for the Saluretic activity in test [2], in test [3] and in test [4] were 1.2 m equiv 5hr-1 kg-1, 1.9 m equiv 5hr-1 kg-1 and 1.1 m equiv 5hr-1 kg-1, respectively.
`CNS(=O)(=O)c1cc(S(=O)(=O)[O-])c(NCc2ccco2)cc1N(C)c1ccccc1.[K+]` yielded a Diuretic activity in test [1] of 1.3 mL/kg. The Saluretic activity in test [2] was 1.8 m equiv 5hr-1 kg-1; in test [3], 1.4 m equiv 5hr-1 kg-1; in test [4] it was 1.2 m equiv 5hr-1 kg-1.
In the same order, the values of `CN(Cc1ccco1)c1cc(Cl)c(S(N)(=O)=O)cc1S(=O)(=O)[O-].[Na+]` are 0.8 mL/kg, 0.8 m equiv 5hr-1 kg-1, 0.5 m equiv 5hr-1 kg-1 and 0.8 m equiv 5hr-1 kg-1.
In test [1], `CNS(=O)(=O)c1cc(S(=O)(=O)[O-])c(NCc2ccco2)cc1Oc1ccccc1.[K+]` gave a Diuretic activity of 1.6 mL/kg. Moreover, the Saluretic activity is recorded as 1 m equiv 5hr-1 kg-1 in test [2], 0.8 m equiv 5hr-1 kg-1 in test [3] and 0.8 m equiv 5hr-1 kg-1 in test [4].
For the molecule `Cc1cccc(Oc2cc(NCc3ccco3)c(S(=O)(=O)[O-])cc2S(N)(=O)=O)c1.[K+]`, the Diuretic activity in test [1] came to 4.4 mL/kg. In addition, the Saluretic activity in test [2] is 7.9 m equiv 5hr-1 kg-1; in test [3], 2.2 m equiv 5hr-1 kg-1; in test [4], 6.7 m equiv 5hr-1 kg-1.
In turn, `NS(=O)(=O)c1cc(S(=O)(=O)[O-])c(NCc2ccco2)cc1NCc1ccccc1.[K+]` yielded a Diuretic activity in test [1] of 1 mL/kg. In addition, the Saluretic activity in test [2] is 1.2 m equiv 5hr-1 kg-1; in test [3], 0.6 m equiv 5hr-1 kg-1; in test [4], 0.8 m equiv 5hr-1 kg-1.
In the same order, the values of `NS(=O)(=O)c1cc(S(=O)(=O)[O-])c(NCc2ccco2)cc1S(=O)(=O)Cc1ccccc1.[K+]` are 1 mL/kg, 0.7 m equiv 5hr-1 kg-1, 0.6 m equiv 5hr-1 kg-1 and 0.8 m equiv 5hr-1 kg-1.
`CN(c1ccc(Cl)cc1)c1cc(NCc2ccco2)c(S(=O)(=O)[O-])cc1S(N)(=O)=O.[Na+]` registered a Diuretic activity in test [1] of 1.2 mL/kg. Moreover, the results for the Saluretic activity in test [2], in test [3] and in test [4] were 0.7 m equiv 5hr-1 kg-1, 1.1 m equiv 5hr-1 kg-1 and 0.7 m equiv 5hr-1 kg-1, respectively.
`CN(c1ccccc1)c1cc(NCc2ccco2)c(S(=O)(=O)O)cc1S(N)(=O)=O.N` returned a Diuretic activity in test [1] of 4.8 mL/kg. The Saluretic activity turned out to be 8.3 m equiv 5hr-1 kg-1 in test [2], 2.1 m equiv 5hr-1 kg-1 in test [3] and 6.8 m equiv 5hr-1 kg-1 in test [4].
In the same order, the values of `C1CCC(NC2CCCCC2)CC1.NS(=O)(=O)c1cc(S(=O)(=O)O)c(NCc2ccco2)cc1Oc1ccccc1` are 0.9 mL/kg, 0.8 m equiv 5hr-1 kg-1, 1 m equiv 5hr-1 kg-1 and 0.7 m equiv 5hr-1 kg-1.
